Source: PubChem (several laboratories)
FXIIa inh 1536 – human FXIIa protease inhibitors, primary screen, biochemical, 1536-well | inhibition, % at 5 µM | hit rate 0.3% among 220,000 | purified FXIIa, Boc-QGR-AMC fluorogenic substrate, 2 h | AID 800, 2007 | Coagulation factor XII (Homo sapiens), P00748; in the data active means inhibition above about 40%;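 further: 0% = enzyme with no compound and 100% = blank without enzyme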
FXIa inh – human FXIa protease inhibitors, primary screen, biochemical, 1536-well; Coagulation factor XI (Homo sapiens), P03951; inhibition, % at 5 µM; hit rate 0.14% among 220,000; purified FXIa, Boc-Glu-Ala-Arg-AMC fluorogenic substrate;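 active means inhibition of at least 40%; inactive means inhibition below 40%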;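 further: fluorescence of freed AMC excited at 355 nm; 0% = enzyme without compound and 100% = no enzyme blank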
Wee1 stabilizer – Wee1 degradation inhibitors, primary screen, cell-based, HeLa, Wee1K328M-luciferase, luminescence. Wee1-like protein kinase (Homo sapiens), P30291. reporter increase, % at 5 µM. hit rate 1.2% among 220,000. HeLa Luc-Wee1K328M stability; 100% = proteasome inhibitor MG132 effect;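 active means activation above the mean of all tested compounds plus 3 SD, set per screening run, cut at about 8.8% in these data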;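 further: cells exposed to compound for 20 h before luminescence read; 0% = DMSO alone and 100% = MG132 at 30 µM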
hK5 inh – human KLK5 protease inhibitors, primary screen, biochemical, 1536-well; Kallikrein-5 (Homo sapiens), Q9Y337; recombinant hK5, fluorogenic AMC substrate cleavage; inhibition, % at 5 µM; hit rate 0.59% among 210,000; AID 873, 2007;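 active means inhibition of 40% or more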;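 further: 0% = enzyme controls without compound and 100% = no-enzyme blanks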
Platelet DG rel – inhibitors of platelet dense granule secretion, primary screen, cell-based, MLPCN, human platelets; inhibition, %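 (compounds screened at 7.5 µM in platelet-rich plasma)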; human platelet-rich plasma, SFLLRN dense granule ATP release, luminescence; hit rate 0.22% among 300,000;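 active means mean replicate score, as percent of positive control, at or above 50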
thrombin 1536 – human alpha-thrombin inhibitors, primary screen, counter-screen for coagulation protease inhibitor project, biochemical, 1536-well, fluorogenic AMC substrate | Prothrombin (Homo sapiens), P00734 | hit rate 0.26% among 220,000 | AID 1046, 2008 | inhibition, % at 5 µM | Boc-VPR-AMC fluorogenic substrate cleavage;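 active means inhibition at or above 40%; inactive means inhibition below 40%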;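 further: 0% = enzyme with no compound and 100% = wells without enzyme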
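Material: human alpha-thrombin protein. Incubation: reaction at ambient temperature. Technique: fluorescence of released AMC, ex 355 nm, em 460 nm. Control set: no-compound enzyme wells and no-enzyme blanks. Also added: Boc-VPR-AMC substrate, 15 µM final. Buffer or medium: pH 7.5 Tris (50 mM) with NaCl 150 mM, Tween 20 0.05%.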
Numbers without * were called inactive; nt = not tested or not shown. Rows were chosen to be rich in hits. Some 1.8% of all compounds tested hit in one or more screens of this group.

SMILES | FXIIa inh 1536 | FXIa inh | Wee1 stabilizer | hK5 inh | Platelet DG rel | thrombin 1536
COc1ccc2[nH]c(C(=O)N/N=C/c3ccc(O)cc3O)cc2c1 | nt | nt | nt | nt | 14 | nt
O=C(COC(=O)CCOc1ccccc1)Nc1ccc(Cl)cn1 | 0 | -11 | -1 | -28 | 5 | 48*
O=C(CS(=O)(=O)Cc1ccccc1)Nc1ccc2c(c1)OCO2 | 10 | -1 | 11* | 1 | 9 | 5
Cc1ccc2nc(/C(C#N)=C\c3ccc(N4CCOCC4)o3)[nH]c2c1 | 4 | -5 | 9.4* | -12 | 4 | -4
COc1ccc(NC(=O)/C(Cl)=C(/Cl)S(=O)Cc2ccc(Cl)cc2)cn1 (stereo not drawn) | 8 | -2 | 13* | 8 | nt | -9
Cc1ccc(S(=O)(=O)Nc2ccc3c(c2)c2c(n3S(=O)(=O)c3ccc(C)cc3)CCCC2=O)cc1 | 12 | 14 | 4 | 68* | -8 | 27
O=c1oc2ccccc2cc1NCc1ccccc1O | 3 | -6 | 8.9* | 31 | 9 | -5
Cc1cc(NC(=O)COC(=O)CCNS(=O)(=O)c2ccccc2)n(-c2ccccc2)n1 | nt | nt | nt | nt | 39 | nt
COc1ccc2[nH]cc(CCNS(=O)(=O)c3ccc(C)cc3)c2c1 | 2 | -3 | 2 | -2 | 1 | -9
CCSc1nnc2n1C(C)(C)Cc1ccccc1-2 | -2 | -4 | 3 | -5 | -5 | -4
O=C(O)c1ccc(N=Nc2c(O)[nH]c3cc(Cl)ccc23)cc1 | 8 | 2 | 12* | 9 | 9 | 0
O=C1Cc2ccccc2C(c2ccccc2)N1 (stereo not drawn) | 14 | 4 | 2 | -14 | 11 | -3
COC(=O)/C(=C/Nc1ccccc1)[N+](=O)[O-] | 46* | 27 | 1 | -2 | -6 | 3
O=C1c2ccccc2C(=O)N1OS(=O)(=O)c1ccc(F)cc1 | nt | nt | nt | nt | 60* | nt
N/C(=N\OC(=O)c1ccc([N+](=O)[O-])cc1Cl)c1ccccn1 | nt | nt | nt | nt | 43 | nt
Cc1ccc(Oc2ccc(OCC(=O)NC3CCS(=O)(=O)C3)cc2)cc1 (stereo not drawn) | nt | nt | nt | nt | -7 | nt
CCC(=O)n1nc(-c2cccnc2)nc1NCc1cccs1 | 11 | 2 | -1 | 2 | 25 | 100*
Cn1c(CCN2CCCCC2)nc2cc(NS(=O)(=O)c3ccc(Cl)cc3)ccc21 | 9 | -2 | nt | -2 | -2 | 11
Cc1cc(C)nc(-n2nc(C)cc2Nc2ccccc2)n1 | -2 | -2 | 5 | 54* | 5 | 104*
COC(=O)CN1C(=O)C(O)(CC(=O)c2ccc(Cl)cc2)c2ccccc21 (stereo not drawn) | 9 | 7 | 1 | 8 | nt | 41*
CCc1nnc(NC(=O)CSc2nc3ccccc3o2)s1 | 0 | 7 | 2 | 42* | 0 | 11
CCn1c(Cc2cccn2C)nnc1SCC(=O)c1ccc(C)cc1 | 7 | 1 | 3 | 3 | 58* | -1
CSc1ncccc1C(=O)Nc1nc2ccc(S(C)(=O)=O)cc2s1 | 4 | -3 | 8.9* | -3 | 5 | -5
O=S(=O)(c1ccccc1)N1N=C(c2ccccc2)CC1c1ccccc1 (stereo not drawn) | 6 | -1 | -1 | nt | -16 | -5
Cc1c(C)n(CCC#N)c2ccccc12 | 43* | 32 | -2 | -14 | -11 | -9
SMILES | FXIIa inh 1536 | FXIa inh | Wee1 stabilizer | hK5 inh | Platelet DG rel | thrombin 1536
CC(=O)c1cc(C(=O)N2CCc3c([nH]c4ccccc34)C2CC(C)C)[nH]n1 (stereo not drawn) | 6 | -2 | 0 | nt | 2 | -3
Cc1nc2ccc(NC(=O)c3ccc(Br)o3)cc2s1 | 8 | -2 | -2 | -10 | -3 | 3
CC/C=C/C(=O)N1CC2(CC(c3cccc(NC(=O)CCCCC)c3)=NO2)C[C@H]1C(N)=O (stereo partly drawn) | 16 | 42* | nt | 31 | 8 | -2
O=C(NC(=S)Nn1cnnc1)c1ccccc1Cl | 28 | 34 | 0 | 48* | 8 | 45*
NNC(=O)c1ccc(CSc2nc3ccccc3s2)cc1 | 49* | 31 | -1 | 27 | 2 | 14
CN(C(=O)CO/N=C/c1ccc(OC(F)F)cc1)C1CCS(=O)(=O)C1 (stereo not drawn) | 5 | 4 | -3 | -6 | -10 | -8
